OX1R antag-1: human HCRTR1 antagonism | CHO/OX1R cells, Fluo-8 calcium fluorescence, orexin A | inhibition, % at 5 µM | 0.43% of 330,000 active;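 active means inhibition above its plate's threshold, mean inhibition of all tested compounds on the plate plus 3 SD, cut at about 37% in these data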
GPR7 antag: antagonists of human GPR7 (neuropeptides B/W receptor 1); P48145; GPR7-expressing cells, fluorescence antagonist assay; inhibition, % at 4.4 µM; 1.1% of 290,000 active; AID 1861; in the data active means inhibition above about 16%, passing the limit was not always enough;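 further: cells stimulated with the agonist NPW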
Target sequence (P48145 whole entry, looked up): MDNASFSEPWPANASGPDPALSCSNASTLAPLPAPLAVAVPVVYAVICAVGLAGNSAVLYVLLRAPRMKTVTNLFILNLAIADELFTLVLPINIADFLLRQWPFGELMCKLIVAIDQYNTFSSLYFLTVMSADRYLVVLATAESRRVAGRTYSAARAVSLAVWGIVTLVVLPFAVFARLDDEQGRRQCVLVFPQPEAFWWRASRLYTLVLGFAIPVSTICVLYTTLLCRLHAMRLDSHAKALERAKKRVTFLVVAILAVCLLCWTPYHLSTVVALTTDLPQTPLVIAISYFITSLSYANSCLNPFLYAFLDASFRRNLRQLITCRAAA
OX1R antag-2: antagonists of human orexin 1 receptor (OX1R) | O43613 | OX1R-expressing cells, FRET antagonist read-out | inhibition, % at 6.6 µM | 1.8% of 330,000 active | AID 485270; in the data active means inhibition mostly above about 38%, no sharp cut-off; inactive means mostly below about 40%
GalR3 antagonist: blocks the human galanin receptor 3; HEK293 GalR3-CNG cAMP membrane potential fluorescence; galR3 body fused to GalR1 C-terminus; inhibition, % at 3 µM; 0.44% of 360,000 active; AID 651719;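 active means inhibition above the screen-wide average plus 3 SD, cut at about 13% in these data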;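 further: forskolin and galanin both at EC90 stimulate the cells; cAMP rise reported by CNG channel membrane potential dye signal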
Target sequence (O60755 1-299 limits assumed): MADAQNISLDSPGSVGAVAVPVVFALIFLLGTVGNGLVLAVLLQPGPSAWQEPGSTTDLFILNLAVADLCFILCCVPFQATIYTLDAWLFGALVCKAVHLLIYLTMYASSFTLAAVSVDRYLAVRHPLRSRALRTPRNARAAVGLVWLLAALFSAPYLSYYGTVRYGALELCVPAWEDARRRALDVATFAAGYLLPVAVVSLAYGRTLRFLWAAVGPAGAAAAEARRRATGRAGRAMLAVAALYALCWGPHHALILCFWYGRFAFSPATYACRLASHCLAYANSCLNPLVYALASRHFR
CHO parental Ca: signal in parental CHO cells, OX1R antagonist counter-screen; parental CHO-K1, ATP-induced calcium, Fluo-8 fluorescence; inhibition, % at 5.6 µM; 0.63% of 330,000 active; AID 463079;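 active means inhibition above that plate's mean sample inhibition plus 3 SD, cut at about 26% in these data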
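Material – parental CHO cells · Reagent – ATP stimulus · Compound – single nominal dose of 5.6 µM per compound · Detection – Fluo-8 fluorescence · Read-out basis – percent inhibition of calcium signal · Controls – ATP-challenged DMSO wells low, unchallenged DMSO wells high · Repeats – no replicates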
GPR7 antag cf: confirmation of human GPR7 antagonists; shares compounds with GPR7 antag; GPR7-expressing cells, calcium fluorescence antagonist mode; inhibition, % at 4.4 µM; 52% of 2,400 active; AID 1952; in the data active means inhibition above about 24%;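 further: stimulated with the GPR7 agonist NPW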
MCHR1 antag: antagonizes human MCHR1, a GPR7 antagonist counter-screen; shares compounds with GPR7 antag; inhibition, % at 4.4 µM; AID 2148; 62% of 2,400 active; MCHR1-expressing cells, fluorescence antagonist assay; in the data active means inhibition above about 22%
Large screens that a line does not name were inactive (follow-up assays come after a bar, where shown); ! = repeats disagree. A selection: hits, their analogues and other compounds. The true share with any hit is near 3.1%.

COC(=O)N(NC(=O)C(O)(c1ccccc1)c1ccccc1)c1ccccc1	GPR7 antag 26 | GPR7 antag cf inactive | MCHR1 antag 27
Cc1cccc(NC(=O)Nc2ccc(S(N)(=O)=O)cc2)c1	none
COC(=O)c1cccc(NC(=O)COc2cccc([N+](=O)[O-])c2)c1	none
COc1ccccc1NC(=O)COC(=O)c1cc2ccccc2cc1O	none (no result: GPR7 antag)
CCn1c(SCC(=O)NC2CCCc3ccccc32)nnc1-c1ccncc1 (centres undefined)	none
O=C(CCn1nc(-c2ccc(Cl)cc2)c2ccccc2c1=O)Nc1cccnc1	GPR7 antag 21.4 | GPR7 antag cf inactive | MCHR1 antag inactive
CC1CCN(CC(O)COC2CC(C)CCC2C(C)C)CC1 (centres undefined)	GPR7 antag 23 | GPR7 antag cf inactive | MCHR1 antag inactive
O=C(CSc1ccc(F)cc1)Nc1ccc2c(c1)C(=O)NC2=O	GPR7 antag 25 | GPR7 antag cf 36 | MCHR1 antag 43
CC(NCCC(Cc1ccccc1)c1ccco1)c1ccccc1 (centres undefined)	GPR7 antag 24 | GPR7 antag cf 41 | MCHR1 antag 50
CCn1c(SCc2nc(-c3ccccc3)no2)nnc1-c1cccs1	none
O=C(CN1CCCCCC1)Nc1ccc(F)c(F)c1	none
COc1ccc(OC(=O)c2cc3cc(Cl)ccc3oc2=O)cc1	GPR7 antag 46 | GPR7 antag cf inactive | MCHR1 antag inactive
Cn1cccc1C(=O)NC(=O)COC(=O)c1ccccc1O	none
Cc1ccc(S(=O)(=O)NCc2ccc(C(=O)N3CCN(c4ccc([N+](=O)[O-])cc4)CC3)cc2)cc1	GPR7 antag 41 | GPR7 antag cf 26 | MCHR1 antag 67
Cc1ccc(S(=O)(=O)N(c2cccc(C(F)(F)F)c2)C2C=CS(=O)(=O)C2)cc1 (centres undefined)	GPR7 antag 23 | GPR7 antag cf inactive | MCHR1 antag inactive
Cc1cc2nc(C3CCCN(C(=S)Nc4ccccc4C)C3)[nH]c2cc1C (centres undefined)	none
CN(C)S(=O)(=O)c1cccc(NC(=S)NC(=O)C2CCCCC2)c1	GPR7 antag 32.3 | GPR7 antag cf inactive | MCHR1 antag 35.1
c1ccc2sc(NC3=NCN(CCN4CCOCC4)CN3)nc2c1	none
Cc1cc(C)cc(NC(=O)C2CCN(S(=O)(=O)c3ccc4c(c3)NC(=O)C(C)S4)CC2)c1 (centres undefined)	GPR7 antag 30.0 | GPR7 antag cf 25.4 | MCHR1 antag 45.6
COc1ccc(OC)c(CN2CCN(C(=O)c3ccc(NS(=O)(=O)c4cccc([N+](=O)[O-])c4)cc3)CC2)c1	none (no result: GPR7 antag)
CC(C)C[C@H]1CN=C(Nc2ccccc2)N1CCCCc1ccccc1	GPR7 antag 39 | GPR7 antag cf 39 | MCHR1 antag 27
O=C(NC(=S)Nc1cccc([N+](=O)[O-])c1)C1CCCCC1	GPR7 antag 32.2 | GPR7 antag cf 33.0 | MCHR1 antag 38.9
Cc1ccc(C(=O)NCCN2C3=NC[C@@H](Cc4ccccc4)N3C[C@H]2Cc2ccc(O)cc2)cc1Br	GPR7 antag 49 | GPR7 antag cf 53 | MCHR1 antag 48
C[C@@H](C(=O)NC1CCCC1)N1C(=O)N2CCc3c([nH]c4ccccc34)[C@@]2(C)C1=O	GPR7 antag 26 | GPR7 antag cf inactive | MCHR1 antag inactive
Cc1ccccc1C(=O)N1CCC(C(=O)NC2CCCCC2)CC1	none
O=c1cc(N2CCOCC2)[nH]c(=O)n1-c1ccc(Br)cc1	GPR7 antag 25 | GPR7 antag cf inactive | MCHR1 antag inactive
Cc1ccc(NS(=O)(=O)c2ccc(C(=O)N3CCCCCCC3)cc2)cc1	GPR7 antag 26 | GPR7 antag cf 29 | MCHR1 antag 28
O=C1NC(=Nc2ccccc2)c2c1cccc2[N+](=O)[O-]	GPR7 antag 32, OX1R antag-2 74 | GPR7 antag cf inactive | MCHR1 antag inactive
CCn1c(Cn2nnc(-c3ccccc3)n2)nnc1SCC(=O)Nc1ccc(C(C)=O)cc1	none
CCc1ccc(-n2c(SCC(=O)N3Cc4ccccc4CC3C(=O)O)nnc2-c2ccncc2)cc1 (centres undefined)	GPR7 antag 21 | GPR7 antag cf inactive | MCHR1 antag inactive
COc1ccc(C=O)cc1CSc1nnc(COc2cccc3cccnc23)o1	GPR7 antag 24 | GPR7 antag cf inactive | MCHR1 antag 27
O=C(NCCC1=CCCCC1)c1ccc(Cl)c(S(=O)(=O)N2CCCCC2)c1	GPR7 antag 50 | GPR7 antag cf 44 | MCHR1 antag 50
Nc1c(C(=O)NCc2ccc3c(c2)OCO3)c2nc3ccccc3nc2n1CCCN1CCOCC1	GPR7 antag 23, CHO parental Ca 33 | GPR7 antag cf 49 | MCHR1 antag 51
C[C@@H]1O[C@H](CCc2cccc(Cl)c2)CC2=C1C(=O)OC(C)(C)O2	none (no result: OX1R antag-1, GPR7 antag, OX1R antag-2, CHO parental Ca)
COCC(=O)Nc1c(C(=O)Nc2ccc3c(c2)OCO3)oc2ccccc12	none
Cc1cccc(N(C)C(=O)COc2cc(=O)n(C)c3ccccc23)c1	GPR7 antag 63.6 | GPR7 antag cf inactive | MCHR1 antag inactive
CN(C(=O)c1ccc(S(=O)(=O)N2CCCC2)cc1)C1CCCCC1	none
NC1=NC(=O)/C(=C/c2ccc(Cl)cc2Cl)S1	none
CCOC(=O)Cc1csc(NC(=O)COc2ccc(N(C)S(=O)(=O)c3ccc(C)cc3)cc2)n1	GPR7 antag 32 | GPR7 antag cf 27 | MCHR1 antag 67
Cc1ccc(NS(=O)(=O)c2ccc(C(=O)NCc3ccccn3)cc2)cc1	GPR7 antag 30 | GPR7 antag cf 44 | MCHR1 antag 33
Cc1ccc(C2OCC(C)([N+](=O)[O-])CO2)cc1 (centres undefined)	none (no result: OX1R antag-1, GPR7 antag, OX1R antag-2, CHO parental Ca)
CN(C)c1ccc(Nc2ccc([N+](=O)[O-])cn2)cc1	GPR7 antag 24.3, OX1R antag-2 43.2 | GPR7 antag cf 40.7 | MCHR1 antag inactive
CSc1nnc(-c2ccccc2Cl)n1N	GPR7 antag 24 | GPR7 antag cf inactive | MCHR1 antag inactive
CCCCCCCCN1C(=O)[C@H](CC(=O)NCCc2ccccc2OC)C[C@@]2(C(=O)OC)CC(C)(C)CC=C12	none (no result: OX1R antag-1, GPR7 antag, OX1R antag-2, CHO parental Ca)

From PubChem BioAssay
